Source: ChEMBL document CHEMBL3102734, “Inhibition of LOX by flavonoids: a structure-activity relationship study” (Eur J Med Chem, 2014)
Calls of active or inactive are those of the source. No cut-off for these calls is given here.

Experiments:
[1] = target: T1, Seed linoleate 13S-lipoxygenase-1 (Glycine max) (UniProt P08170); assay: Binding affinity to soybean LOX-1 at 1248 uM by STD-[1H] NMR spectroscopic analysis
T1 sequence (whole entry): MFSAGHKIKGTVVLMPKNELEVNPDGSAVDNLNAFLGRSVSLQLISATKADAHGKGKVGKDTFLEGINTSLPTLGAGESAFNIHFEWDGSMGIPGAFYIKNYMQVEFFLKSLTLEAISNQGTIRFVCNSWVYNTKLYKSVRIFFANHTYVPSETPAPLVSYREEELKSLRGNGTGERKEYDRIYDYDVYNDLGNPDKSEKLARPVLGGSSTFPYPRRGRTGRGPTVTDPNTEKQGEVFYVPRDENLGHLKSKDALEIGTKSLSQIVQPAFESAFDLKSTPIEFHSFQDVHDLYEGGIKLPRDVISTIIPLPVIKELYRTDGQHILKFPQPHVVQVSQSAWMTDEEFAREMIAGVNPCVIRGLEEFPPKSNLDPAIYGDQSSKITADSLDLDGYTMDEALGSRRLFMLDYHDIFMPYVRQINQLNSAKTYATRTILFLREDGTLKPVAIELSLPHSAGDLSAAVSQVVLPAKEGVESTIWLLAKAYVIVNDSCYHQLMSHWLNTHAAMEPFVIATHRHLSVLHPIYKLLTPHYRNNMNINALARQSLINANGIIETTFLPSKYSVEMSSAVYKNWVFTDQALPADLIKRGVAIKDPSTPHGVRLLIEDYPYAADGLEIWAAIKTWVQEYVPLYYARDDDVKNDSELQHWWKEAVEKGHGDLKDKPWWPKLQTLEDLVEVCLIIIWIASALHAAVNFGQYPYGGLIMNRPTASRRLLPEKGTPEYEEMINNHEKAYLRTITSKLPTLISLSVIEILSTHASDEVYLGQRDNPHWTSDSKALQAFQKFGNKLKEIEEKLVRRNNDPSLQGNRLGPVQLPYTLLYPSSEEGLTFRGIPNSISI
Outline: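 STD-1H NMR at 37 °C, 600 MHz, cryoprobe. Lyophilized soybean LOX-1 in Tris buffer (20 mM Tris, 7 mM (NH4)2SO4, 3.5 mM MgCl2, 0.3 mM DTT in D2O, pH 9.0). Ligand added from a 16.6 mM DMSO-d6 stock. Final concentrations: LOX 4 μM, ligand 1248 μM, ratio 300:1. On-resonance saturation at 1.0 ppm; off-resonance reference at 20000 Hz.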

[2] = target: T2, Polyunsaturated fatty acid 5-lipoxygenase (Homo sapiens, UniProt P09917); assay: Inhibition of 5-LOX-mediated LTB4 production in human neutrophils using arachidonic acid as substrate preincubated for 10 mins followed by substrate addition measured after 8 mins by enzyme immunoassay
T2 sequence (P09917 whole entry): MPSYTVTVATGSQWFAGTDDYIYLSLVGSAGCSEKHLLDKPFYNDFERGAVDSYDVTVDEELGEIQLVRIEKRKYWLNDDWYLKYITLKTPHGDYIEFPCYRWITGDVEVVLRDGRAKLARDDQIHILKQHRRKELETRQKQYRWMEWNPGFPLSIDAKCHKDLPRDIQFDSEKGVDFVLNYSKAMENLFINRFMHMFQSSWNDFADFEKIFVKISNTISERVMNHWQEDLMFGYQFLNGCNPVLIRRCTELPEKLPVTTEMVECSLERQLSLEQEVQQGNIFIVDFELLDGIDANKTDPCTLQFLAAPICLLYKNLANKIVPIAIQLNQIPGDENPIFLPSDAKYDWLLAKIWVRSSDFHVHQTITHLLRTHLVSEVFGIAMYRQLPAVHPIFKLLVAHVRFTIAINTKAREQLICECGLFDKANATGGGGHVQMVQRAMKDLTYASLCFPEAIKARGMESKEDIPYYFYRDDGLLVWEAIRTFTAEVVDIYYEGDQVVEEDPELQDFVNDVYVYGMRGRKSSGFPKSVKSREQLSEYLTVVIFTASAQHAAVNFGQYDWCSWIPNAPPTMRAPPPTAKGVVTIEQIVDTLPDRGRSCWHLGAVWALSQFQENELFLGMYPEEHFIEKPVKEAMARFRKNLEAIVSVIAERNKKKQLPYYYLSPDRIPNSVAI
Outline: (§1)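 Isolated human neutrophils held in HBSS on ice; viability checked by trypan blue. Flavonoids (0.15–40 μM) pre-incubated 10 min, then A23187 (5 μM) plus arachidonic acid (10 μg/mL) added for 8 min. Stopped with cold methanol and centrifuged 13,000 g, 1 min, 4 °C. LTB4 measured by EIA and expressed as % inhibition of control. NDGA (1 μM) positive control. At least three experiments.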

[3] = target: T3, Polyunsaturated fatty acid 5-lipoxygenase (Homo sapiens) (UniProt P09917); assay: Inhibition of 5-LOX-mediated LTB4 production in human neutrophils using arachidonic acid as substrate at 40 uM preincubated for 10 mins followed by substrate addition measured after 8 mins by enzyme immunoassay relative to control
T3 sequence (whole entry): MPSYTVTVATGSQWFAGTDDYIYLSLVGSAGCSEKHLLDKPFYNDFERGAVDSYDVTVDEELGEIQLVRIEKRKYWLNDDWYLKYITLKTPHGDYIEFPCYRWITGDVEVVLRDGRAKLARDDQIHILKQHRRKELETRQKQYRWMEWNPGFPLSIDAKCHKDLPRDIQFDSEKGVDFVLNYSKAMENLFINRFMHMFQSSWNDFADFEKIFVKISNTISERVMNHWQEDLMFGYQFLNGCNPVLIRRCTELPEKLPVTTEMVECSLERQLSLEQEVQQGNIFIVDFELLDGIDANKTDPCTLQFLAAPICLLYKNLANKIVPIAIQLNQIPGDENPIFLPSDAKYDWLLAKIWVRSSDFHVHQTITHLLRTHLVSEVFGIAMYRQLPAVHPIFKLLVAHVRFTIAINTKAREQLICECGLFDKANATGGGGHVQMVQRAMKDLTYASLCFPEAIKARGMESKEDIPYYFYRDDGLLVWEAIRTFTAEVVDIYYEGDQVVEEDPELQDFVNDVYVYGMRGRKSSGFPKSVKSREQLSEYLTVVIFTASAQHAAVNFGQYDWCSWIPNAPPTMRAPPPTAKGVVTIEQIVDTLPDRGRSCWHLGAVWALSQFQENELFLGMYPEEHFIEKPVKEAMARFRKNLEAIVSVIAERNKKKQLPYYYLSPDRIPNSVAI
Outline: as §1, with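 “blue. Cells at 3.5×10^6 cells/mL equilibrated 10 min at 37 °C.” for “blue.”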

[4] = target: T3, Polyunsaturated fatty acid 5-lipoxygenase (Homo sapiens); assay: Inhibition of 5-LOX-mediated LTB4 production in human neutrophils using arachidonic acid as substrate at 0.15 to 40 uM preincubated for 10 mins followed by substrate addition measured after 8 mins by enzyme immunoassay relative to control
Outline: as §1, with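 “blue. Cells at 3.5×10^6 cells/mL equilibrated 10 min at 37 °C.” for “blue.”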

[5] = target: T4, Seed linoleate 13S-lipoxygenase-1 (Glycine max, UniProt P08170); assay: Uncompetitive inhibition of soybean LOX-1 using linoleic acid as substrate preincubated for 5 mins followed by substrate addition by Lineweaver-Burk plot analysis
T4 sequence (P08170 whole entry): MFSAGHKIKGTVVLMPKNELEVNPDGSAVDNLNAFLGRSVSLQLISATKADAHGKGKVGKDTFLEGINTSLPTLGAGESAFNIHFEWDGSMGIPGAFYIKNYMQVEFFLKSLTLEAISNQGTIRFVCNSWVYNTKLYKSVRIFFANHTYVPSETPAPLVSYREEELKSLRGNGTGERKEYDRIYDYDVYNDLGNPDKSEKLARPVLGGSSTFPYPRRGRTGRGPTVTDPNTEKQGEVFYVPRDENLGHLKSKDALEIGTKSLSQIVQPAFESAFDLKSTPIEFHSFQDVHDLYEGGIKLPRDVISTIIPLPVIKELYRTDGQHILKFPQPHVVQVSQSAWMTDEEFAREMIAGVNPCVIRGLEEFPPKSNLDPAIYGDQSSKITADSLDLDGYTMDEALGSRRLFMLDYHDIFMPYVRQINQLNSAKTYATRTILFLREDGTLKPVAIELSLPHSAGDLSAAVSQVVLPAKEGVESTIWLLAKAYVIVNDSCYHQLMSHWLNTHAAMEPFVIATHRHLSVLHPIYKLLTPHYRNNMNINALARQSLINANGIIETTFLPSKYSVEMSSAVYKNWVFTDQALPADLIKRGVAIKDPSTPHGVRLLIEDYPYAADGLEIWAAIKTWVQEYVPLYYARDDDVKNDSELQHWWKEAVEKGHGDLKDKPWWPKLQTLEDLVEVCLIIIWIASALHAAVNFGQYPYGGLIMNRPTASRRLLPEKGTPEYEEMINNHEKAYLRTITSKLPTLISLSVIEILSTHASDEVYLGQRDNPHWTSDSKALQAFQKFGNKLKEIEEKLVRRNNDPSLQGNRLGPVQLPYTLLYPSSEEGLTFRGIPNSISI
Outline: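 Soybean LOX-1 (supplied lyophilized) kinetic assay. Enzyme pre-incubated with inhibitor 5 min, then linoleic acid added. Readings every 30 s for 10 min; rate taken as the 0–3 min slope. Three inhibitor concentrations tested against three substrate concentrations. Inhibition type assigned by nonlinear Michaelis–Menten fitting and Lineweaver–Burk plots. At least four experiments, each in triplicate.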

Compound	inhibition [3]	other results
O=c1cc(-c2ccc(O)c(O)c2)oc2cc(O)ccc12		Activity [1]: Active; IC50 [2]: 2 µM
O=c1cc(-c2ccccc2)oc2ccccc12	< 50%	
O=c1cc(-c2ccc(O)cc2)oc2cc(O)ccc12	< 50%	
O=c1cc(-c2ccc(O)cc2)oc2ccccc12	38.4%	
O=c1cc(-c2cccc(O)c2)oc2ccccc12	< 50%	
O=c1cc(-c2ccccc2)oc2cccc(O)c12		inhibition [4]: inactive
O=C1CC(c2ccc(O)cc2)Oc2cc(O)cc(O)c21 (racemic)	< 50%	
COc1ccc(-c2cc(=O)c3c(O)cc(O)cc3o2)cc1OC	< 50%	

The next lines start with results.

inhibition [3]	Compound	other results
53.4%	O=C1CC(c2ccc(O)c(O)c2)Oc2cc(O)cc(O)c21 (racemic)	
< 50%	COc1cc(-c2cc(=O)c3c(O)cc(O)cc3o2)ccc1O	
Active	COc1ccc(-c2cc(=O)c3c(O)cc(O)cc3o2)cc1	Activity [1]: Active
52%	O=c1cc(-c2cccc(O)c2)oc2cc(O)cc(O)c12	Activity [1]: Active; Ki [5]: 95.4 µM
